Bioassay records from PubChem.
Shown are actives, neighbours in structure and some others; about 3.5% of the full set was active somewhere.
HIV Env fusion – inhibitors of HIV Env-mediated cell fusion; inhibition, % at 12.3 µM; 360,000 tested, 1.1% active; HeLa-JRFL Env/CEM21 cell fusion, luciferase;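 active = mean replicate inhibition score of at least 50 and every replicate individually at or above 50; inconclusive = only one of the two criteria met; inactive = mean below 50 and not all replicates reaching 50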
PGC1a acetyl inh – PGC1a acetylation modulation, inhibitor mode. U2OS PGC1a acetylation, AlphaScreen anti-acetyl-lysine; with virally co-expressed GCN5 acetyltransferase. inhibition, % at 15.6 µM. 350,000 tested, 0.17% active. AID 651687;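 active = every replicate shows inhibition of at least 40%; inconclusive = mean inhibition at least 40% but some replicate below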
Cneo AK release – Cryptococcus neoformans lysis via adenylate kinase release; C. neoformans lysis, adenylate kinase release luminescence, 4 h; normalised: neutral wells 0, clomiphene wells 100; lysis activity, % at 15 µM; 360,000 tested, 0.2% active;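 active = mean lysis activity across replicates of at least 80%, whatever share of replicates individually reach that level; inactive = mean lysis activity below 80%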
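Assay system: log-phase C. neoformans yeast / Quantity: yeast cell density of 5 × 10^6 cells/mL / Medium: fresh YPD growth medium / Compound: single dose / Timing: static 4 h at 37 °C with compound, 1 h detection / Measured by: adenylate kinase release luminescence / Read-out: lysis from increased AK signal / Benchmarks: Clomiphene as positive lysis control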
Ecoli rRNA inh – selective bacterial rRNA inhibition in E. coli; GFP signal change (wild-type ribosome), % (no concentration beside the values); 350,000 tested, 1.6% active; E. coli WT GFP vs humanized-ribosome RFP mutants, fluorescence, 24 h; stronger effect = lower value; DMSO median 0, no signal -100;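 active = significant combined selectivity score with lowered wild-type GFP, culture density cut under 30%, mutant RFP and density less affected; inactive = any of these conditions unmet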
FGF22 binding – FGF22 (human) thermal shift binding; recombinant FGF22 thermal shift, SYPRO orange fluorescence; percent of sucrose octasulfate shift, DMSO zero; activity (Tm shift, normalised), % at 9.99 µM; 340,000 tested, 1.5% active; Q9HCT0;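 active = mean Tm shift, scaled 0 neutral to 100 positive control, at about 1.3% or above, every replicate too, limit read from the data; inconclusive = no clear call, values can overlap the other calls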
ERAP1 inh – blocks human ERAP1 aminopeptidase activity. Q9NZ08. 340,000 tested, 0.15% active. inhibition, % at 10.7 µM. recombinant ERAP1, Leu-AMC fluorescence, 60 min;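 active = mean replicate inhibition of at least 30%, or all replicates individually reaching that 30% level; inactive = mean below 30% and not every replicate reaching it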
HepG2 tox – HepG2 cell cytotoxicity | AID 743480 | activity change, negative = cytotoxicity, unspecified at 26 µM | 30 tested, under 10 active | HepG2 viability, ATP luminescence, 72 h | shares compounds with Ecoli rRNA inh;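 active = compounds whose fitted half-maximal signal-loss concentration is at most twice their highest valid dose; inconclusive = flat curve with 30 to 70% signal loss, or poor fit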
AID977621 – growth inhibition of wild-type GFP E. coli, dose response, H69 mutant RFP, cherry-pick | 1,900 tested, under 10 active | activity change, negative = inhibition at 50 µM | shares compounds with Ecoli rRNA inh | AID 977621 | E. coli wild-type GFP strain growth, fluorescence, 24 h;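 active = Wild-type ribosome reporter drop at least double the humanized mutant ribosome reporter drop, growth loss under a set limit; inconclusive = no clear call, values can overlap the other calls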;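 also: wild-type GFP and H69 mutant RFP strains grown together 50/50 in each well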
AID977628 – E. coli growth inhibition, wild-type GFP versus h24 humanized RFP strain, dose response, h24 mutant RFP vs wild-type GFP, cherry-pick | shares compounds with Ecoli rRNA inh | E. coli WT GFP strain growth, fluorescence, 24 h | activity change, negative = inhibition at 50 µM | 1,900 tested, under 10 active | AID 977628;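 active = compound lowering the normal-ribosome reporter at least twice as much as the humanized-ribosome reporter, growth loss under a set limit; inconclusive = no clear call, values can overlap the other calls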;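 also: wild-type GFP and h24 humanized RFP strains co-cultured 1 to 1 per well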
Numbers stand for hits; i = inactive; ? = inconclusive; nt = no result shown; ! = a repeat was not active.

SMILES | HIV Env fusion | PGC1a acetyl inh | Cneo AK release | Ecoli rRNA inh | FGF22 binding | ERAP1 inh | AID977621 | AID977628 | others
O=C(COc1cc(F)ccc1[N+](=O)[O-])NCCCc1ccccc1 | i | nt | nt | -27.4 | i | i | i | i
CC(=O)N(C)C[C@@H]1Oc2cc(/C=C/c3ccccc3)ccc2S(=O)(=O)N([C@H](C)CO)C[C@H]1C | i | i | i | i | i | i | nt | nt
CN1CCN(c2ccc(-c3cccc(NC(=O)COc4ccccc4)c3)nn2)CC1 | i | i | i | i | i | i | nt | nt
CC1CN(CC(=O)Nc2nc3ccccc3s2)CC(C)O1 (stereo unspecified) | i | i | i | -15 | i | i | i | ?
CCOc1ccc(Cc2nc(N)nc(N)n2)cc1 | i | i | i | nt | nt | nt | nt | nt
CCN(CC)CC(=O)Nc1ccc(-c2ccc(NC(=O)CN(CC)CC)c(OC)c2)cc1OC | i | i | nt | -23 | i | i | i | nt
FC(F)(F)c1cccc(Cc2noc(CN3CCCC3)n2)c1 | i | nt | nt | i | i | i | nt | nt
CC(C)(C)n1nc2c(c1NC(=O)c1cccs1)CS(=O)C2 (stereo unspecified) | nt | i | i | nt | nt | nt | nt | nt
Cc1ccc(S(=O)(=O)N2CCCCC2C(=O)N2CCN(c3ccccc3F)CC2)cc1 (stereo unspecified) | nt | nt | nt | -20.0 | i | i | i | i
CC(=O)Nc1nc(C)c(-c2csc(Nc3ccccn3)n2)s1 | i | i | nt | -20! | i | i | i | nt
O=S(=O)(NC1CC1)c1ccc(S(=O)(=O)N2CCc3ccccc32)cc1 | nt | i | i | -20 | nt | i | i | nt
CC(=O)Nc1ccc(NS(=O)(=O)c2ccc(Cl)s2)cc1 | i | nt | nt | -20 | i | i | nt | ?
COc1ccc(C#Cc2ccc([C@@H]3[C@@H](CO)N4CCCCN(C(=O)Nc5ccc(F)cc5)C[C@H]34)cc2)cc1 | nt | i | i | -47.6 | i | i | nt | ?
CNC(=O)c1ccc2c(c1)nnn2C | i | nt | nt | nt | nt | nt | nt | nt
Cc1ccc(S(=O)(=O)NCc2ccccc2)cc1C(=O)NC1CCCCC1 | i | i | i | i | i | i | nt | nt
CN(C1CCS(=O)(=O)C1)S(=O)(=O)c1cccc2nsnc12 (stereo unspecified) | nt | i | i | nt | nt | nt | nt | nt
Cc1cc(F)ccc1-c1cc(C(=O)NCC2CCCCC2)[nH]n1 | i | i | i | -36 | i | i | nt | ?
COc1ccc(O)c(CN2CCN(C/C=C/c3ccccc3)CC2)c1 | nt | i | i | nt | nt | nt | nt | nt
COc1ccc2c3c([nH]c2c1)[C@H](CO)N(C(=O)c1ccncc1)CC31CN(C)C1 | nt | i | nt | i | nt | i | nt | nt
Cc1ccc(Cn2cnc3ccccc32)cc1 | nt | i | i | -25 | i | i | i | i
O=C1CCc2cc(S(=O)(=O)N3CCN(c4ccccc4)CC3)cc3c2N1CCC3 | i | i | i | i | i | i | nt | nt
COC(=O)c1ccc(CN2C(=O)C(C)ON=C2c2ncccc2C)o1 (stereo unspecified) | i | nt | i | i | i | nt | nt | nt
CCc1ccc(/C=C/C(=O)c2cc(Br)ccc(=O)c2O)cc1 | nt | nt | i | nt | nt | nt | nt | nt
COc1ccc(C2CC(c3cccs3)=Nc3ccccc3S2)cc1 (stereo unspecified) | nt | i | i | -26 | i | i | i | ?
C[C@@H]1CN([C@@H](C)CO)C(=O)CCCn2nncc2CO[C@H]1CN(C)C(=O)Nc1cccc(C(F)(F)F)c1 | nt | i | i | -17 | i | i | nt | ?
SMILES | HIV Env fusion | PGC1a acetyl inh | Cneo AK release | Ecoli rRNA inh | FGF22 binding | ERAP1 inh | AID977621 | AID977628 | others
Cc1nn(-c2ccc(N3CCCCC3)nn2)c(C)c1CCC(=O)Nc1ccc(F)cc1 | i | i | i | -28.5 | i | i | i | ?
O=C(Nc1ccc(Nc2ccccc2)cc1)c1c(Cl)cccc1Cl | i | nt | i | -34 | i | i | i | nt
Cc1ccc(NC(=O)CNc2ccc(Cl)c(Cl)c2)cc1S(=O)(=O)N(C)C | i | i | i | i | i | i | nt | nt
COc1ccc(/C=N/NC(=O)CNc2c(Br)cc(C)cc2Br)c(C(=O)O)c1OC | i | nt | nt | nt | nt | nt | nt | nt
COc1ccc(S(=O)(=O)n2cccc2)cc1 | i | i | i | -23 | i | i | ? | ?
Cc1sc(C(=O)Nc2ccc3ccccc3c2)cc1CC(=O)O | i | i | i | -31.2 | i | i | nt | i
COc1ccc(C2NC(=S)NC(C)=C2C(=O)N2CCOCC2)cc1 (stereo unspecified) | i | nt | nt | i | i | i | nt | nt
CCN(CC(=O)Nc1cccc(S(=O)(=O)N2CCCC2)c1)CC(=O)Nc1ccccc1OC | i | nt | nt | -18 | i | i | i | i
O=C(Nc1ccc(Nc2ccccc2)cc1)c1c(F)c(F)c(F)c(F)c1F | i | i | i | i | i | i | nt | nt
O=C(COc1ccc(Br)cc1)Nc1ccc(C(=O)Nc2ccccc2C(=O)O)cc1 | i | nt | i | -28 | i | i | i | i
Cc1nn(Cc2ccc(C(=O)N3c4ccc(F)cc4CCC3C)o2)c(C)c1Br (stereo unspecified) | nt | i | i | nt | nt | nt | nt | nt
C[C@H]1CN([C@@H](C)CO)C(=O)c2cc(-c3ccc(F)cc3)cnc2O[C@@H]1CN(C)C(=O)Nc1ccccc1F | i | i | i | i | i | nt | nt | nt
O=C1CC(NS(=O)(=O)c2cccs2)CN1c1ccc(F)cc1 (stereo unspecified) | i | i | nt | i | i | i | nt | nt
COC(=O)c1sc(-c2ccc(C(C)(C)C)cc2)cc1NC(=O)c1ccccc1C(=O)O | i | i | nt | -17 | i | i | i | nt
C[C@@H](NC(=O)/C(C#N)=C/c1ccc(O)c(O)c1)c1ccccc1 | i | i | i | nt | i | i | nt | nt
CCOC(=O)c1cc(C)nc(N2CCCCC2)c1C#N | i | i | nt | -21 | i | i | i | nt
Oc1ccc(-c2csc(Nc3ncccn3)n2)cc1 | i | i | nt | -17 | i | i | i | i
CN(Cc1ccccc1)c1nc2c(c(=O)[nH]c(=O)n2C)n1CCCSc1ncccn1 | i | i | i | nt | nt | nt | nt | nt
COc1cccc(C(=O)C2CCCN(C/C=C/c3ccccc3OC)C2)c1 (stereo unspecified) | i | i | i | -29 | i | i | ? | ?
O=C(Nc1cccc(F)c1)Nc1cccc(Cl)c1 | i | nt | i | i | i | i | nt | nt
COc1ccccc1CC(=O)NCCCc1ccccc1 | i | i | i | -23.0 | i | i | i | ?
